Measurements as given in ChEMBL document CHEMBL2163238, “Design, synthesis, and biological evaluation of N-alkylated deoxynojirimycin (DNJ) derivatives for the treatment of dengue virus infection” (J Med Chem, 2012).
In brackets after ≈: the same amount, converted by molar mass. Activity calls are given as the source filed them. The calls are words filed in the database; no cut-off is given here.

Key:
[1] = Oral bioavailability in Sprague-Dawley rat at 25 mg/kg; assay type: ADME, organism-based; details: in vivo
[2] = test system: MDBK; assay: Competitive inhibition of endoplasmic reticulum-resident alpha-glucosidase in MDBK cells infected with 1 MOI BVDV assessed as decrease in viral E2 protein mobility at 0.8 to 100 uM after 24 hrs by Western blotting; assay type: cell-based; details: Bos taurus
Outline: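 MDBK cells infected with BVDV at MOI 1 for 1 h, then compounds at 0.8, 4.0, 20 and 100 μM. Cells lysed in Laemmli buffer, run on 12% polyacrylamide gel and transferred to nitrocellulose. BVDV E2 mobility probed with monoclonal WB166 and β-actin detected in parallel. IR-dye secondary antibody, Odyssey imaging.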

[3] = Antiviral activity against 1 MOI BVDV NADL infected in MDBK cells assessed as reduction in viral titer after 22 hrs; assay type: functional, cell-based, Bovine viral diarrhea virus 1-NADL; details: Bovine viral diarrhea virus isolates and strains, MDBK, 22 h
Outline: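 MDBK cells (2×10^5) infected 24 h after seeding with BVDV NADL at MOI 1, with 1 h adsorption at 37 °C. Washed, then compounds at 0.1–100 μM. Media harvested 22 h post-infection and plaque-titrated on MDBK under 1% methylcellulose for 3 days. Plaques counted directly or after neutral red staining. EC50 from dose–response curves, mean of 3 independent experiments.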

[4] = target: T1, CYP1A2 (Homo sapiens, UniProt P05177); assay: Inhibition of human CYP1A2 at 10 uM; assay type: ADME
T1 sequence (P05177 whole entry): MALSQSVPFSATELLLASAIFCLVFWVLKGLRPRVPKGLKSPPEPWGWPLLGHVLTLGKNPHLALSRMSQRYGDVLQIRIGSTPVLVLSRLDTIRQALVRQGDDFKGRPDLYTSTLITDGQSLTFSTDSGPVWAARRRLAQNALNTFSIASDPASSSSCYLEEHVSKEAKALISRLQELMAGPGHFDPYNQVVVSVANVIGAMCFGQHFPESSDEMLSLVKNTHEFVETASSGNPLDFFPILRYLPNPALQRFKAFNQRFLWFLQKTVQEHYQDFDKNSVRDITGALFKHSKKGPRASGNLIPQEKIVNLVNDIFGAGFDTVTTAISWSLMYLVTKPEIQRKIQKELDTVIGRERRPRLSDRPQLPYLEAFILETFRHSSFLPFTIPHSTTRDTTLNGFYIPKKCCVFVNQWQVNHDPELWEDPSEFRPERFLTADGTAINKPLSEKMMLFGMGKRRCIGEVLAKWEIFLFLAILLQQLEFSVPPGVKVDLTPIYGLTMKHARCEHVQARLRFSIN
Outline: (§1)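 Inhibition of CYP isoforms with compound at 10 μM, reported as % inhibition. CYP3A4 run with midazolam or testosterone as substrate.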

[5] = Metabolic stability in rat liver microsomes at 60 mins; assay type: ADME, Microsome; details: read-out: Stability
[6] = Plasma protein binding in rat plasma; assay type: ADME, cell-free; details: read-out: PPB (converted)
Outline: (§2)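 Binding of compound to human, rat or mouse plasma protein, reported as % bound.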

[7] = Plasma protein binding in mouse plasma; assay type: ADME, cell-free; details: read-out: PPB (converted); outline: as §2
[8] = target: CYP2C19 (Homo sapiens, UniProt P33261); assay: Inhibition of human CYP2C19 at 10 uM; assay type: ADME; outline: as §1
[9] = test system: dengue virus type 2; assay: Antiviral activity against 0.01 MOI DENV-2 NGC infected in BHK cells assessed as reduction in viral titer after 48 hrs; assay type: functional, organism-based
Outline: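 BHK cells infected with DENV-2 New Guinea C at MOI 0.01 for 1 h. Inoculum removed, then compounds at 0.1–100 μM for 48 h at 37 °C. Supernatants titrated on Vero monolayers as 10-fold dilutions under 0.5% methylcellulose for 3–5 days. Foci detected by 4G2 immunostaining or crystal violet plaques. EC50 from dose–response curves, mean of 3 independent experiments.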

[10] = Plasma protein binding in human plasma; assay type: ADME, cell-free; details: read-out: PPB (converted); outline: as §2
[11] = target: T2, CYP3A4 (Homo sapiens, UniProt P08684); assay: (§3) Inhibition of human CYP3A4 using testosterone as substrate at 10 uM; assay type: ADME; details: probe testosterone; outline: as §1
[12] = Cytotoxicity against MDBK cells assessed as cell viability by MTT assay; assay type: cell-based, Bos taurus; details: cattle
[13] = Aqueous solubility in PBS at pH 7.4; assay type: physicochemical; details: buffer
[14] = Metabolic stability in mouse liver microsomes at 60 mins; assay type: ADME, Microsome; details: read-out: Stability
[15] = target: CYP2C9 (Homo sapiens, UniProt P11712); assay: Inhibition of human CYP2C9 at 10 uM; assay type: ADME
Outline: (§4)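 Inhibition of CYP isoforms by compounds tested at 10 μM, given as percent inhibition; contract in vitro ADME panel.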

[16] = Cytotoxicity against human Huh7.5 cells assessed as cell viability by DRAQ5 and Sapphire 700 staining; details: huh-7
[17] = target: CYP2D6 (Homo sapiens, UniProt P10635); assay: Inhibition of human CYP2D6 at 10 uM; assay type: ADME; outline: as §4
[18] = target: T2, CYP3A4; assay: Inhibition of human CYP3A4 using midazolam as substrate at 10 uM; assay type: ADME; details: probe midazolam; outline: as §1
[19] = test system: Dengue virus; assay: Antiviral activity against 0.01 MOI DENV infected in human Huh7.5 cells assessed as reduction in viral […] protein level at 0.1 to 100 uM after 2 days by Western blotting; assay type: functional, organism-based; details: Huh-7
[20] = Cytotoxicity against BHK cells assessed as cell viability by MTT assay; assay type: cell-based, Mesocricetus auratus; details: hamster
[21] = Aqueous solubility in PBS at pH 4; assay type: physicochemical; details: buffer
[22] = Metabolic stability in human liver microsomes at 60 mins; assay type: ADME, Microsome; details: read-out: Stability
[23] = target: Cytochrome P450 3A4 (Homo sapiens, UniProt P08684); assay: as §3; assay type: ADME; details: 10 µM; outline: as §1
[24] = Selectivity index, ratio of CC50 for BHK cells to EC50 for DENV-2 NGC infected in BHK cells
Outline: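 BHK cells infected with DENV-2 New Guinea C at MOI 0.01 for 1 h, then compounds at 0.1–100 μM for 48 h at 37 °C. Supernatant titrated on Vero cells under 0.5% methylcellulose, 3–5 days; foci by 4G2 immunostaining or crystal violet plaques. EC50 from yield curves; MTT CC50 in uninfected BHK; SI = CC50/EC50.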

[25] = Selectivity index, ratio of CC50 for MDBK cells to EC50 for BVDV NADL infected in MDBK cells
Outline: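 MDBK cells infected with BVDV NADL at MOI 1, 1 h at 37 °C, washed, then compounds at 0.1–100 μM. Media harvested at 22 h, plaque-titrated on MDBK under 1% methylcellulose for 3 days, neutral red or direct count. EC50 from yield curves; MTT CC50 in uninfected MDBK; SI = CC50/EC50.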

Chain of CYP2D6 (P10635 whole entry): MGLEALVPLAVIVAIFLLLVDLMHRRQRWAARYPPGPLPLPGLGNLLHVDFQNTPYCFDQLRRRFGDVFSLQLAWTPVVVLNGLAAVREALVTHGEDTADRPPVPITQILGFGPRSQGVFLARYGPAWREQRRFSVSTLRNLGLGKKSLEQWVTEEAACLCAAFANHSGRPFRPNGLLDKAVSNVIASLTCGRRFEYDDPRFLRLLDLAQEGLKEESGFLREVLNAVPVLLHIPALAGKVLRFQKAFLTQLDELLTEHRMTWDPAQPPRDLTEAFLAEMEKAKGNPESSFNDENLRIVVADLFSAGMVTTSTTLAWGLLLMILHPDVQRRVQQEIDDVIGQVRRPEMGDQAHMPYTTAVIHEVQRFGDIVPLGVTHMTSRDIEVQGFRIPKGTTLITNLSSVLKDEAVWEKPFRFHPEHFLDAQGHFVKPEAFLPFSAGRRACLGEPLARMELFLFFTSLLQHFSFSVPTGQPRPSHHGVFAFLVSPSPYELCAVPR
Chain of CYP2C9 (P11712 whole entry, canonical isoform): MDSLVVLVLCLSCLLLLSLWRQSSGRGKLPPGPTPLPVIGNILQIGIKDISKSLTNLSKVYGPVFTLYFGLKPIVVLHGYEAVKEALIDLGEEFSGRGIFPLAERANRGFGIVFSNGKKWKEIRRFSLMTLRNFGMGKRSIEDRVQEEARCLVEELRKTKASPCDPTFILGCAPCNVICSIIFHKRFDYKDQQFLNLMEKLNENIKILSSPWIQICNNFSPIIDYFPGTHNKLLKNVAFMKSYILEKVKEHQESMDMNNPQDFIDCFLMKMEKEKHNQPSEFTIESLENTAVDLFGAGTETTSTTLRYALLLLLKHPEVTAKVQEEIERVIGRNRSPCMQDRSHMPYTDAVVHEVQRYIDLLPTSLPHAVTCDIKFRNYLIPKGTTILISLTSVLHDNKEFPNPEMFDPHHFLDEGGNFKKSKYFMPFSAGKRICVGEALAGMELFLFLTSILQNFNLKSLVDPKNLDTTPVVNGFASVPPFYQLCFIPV
Chain of CYP2C19 (P33261 whole entry): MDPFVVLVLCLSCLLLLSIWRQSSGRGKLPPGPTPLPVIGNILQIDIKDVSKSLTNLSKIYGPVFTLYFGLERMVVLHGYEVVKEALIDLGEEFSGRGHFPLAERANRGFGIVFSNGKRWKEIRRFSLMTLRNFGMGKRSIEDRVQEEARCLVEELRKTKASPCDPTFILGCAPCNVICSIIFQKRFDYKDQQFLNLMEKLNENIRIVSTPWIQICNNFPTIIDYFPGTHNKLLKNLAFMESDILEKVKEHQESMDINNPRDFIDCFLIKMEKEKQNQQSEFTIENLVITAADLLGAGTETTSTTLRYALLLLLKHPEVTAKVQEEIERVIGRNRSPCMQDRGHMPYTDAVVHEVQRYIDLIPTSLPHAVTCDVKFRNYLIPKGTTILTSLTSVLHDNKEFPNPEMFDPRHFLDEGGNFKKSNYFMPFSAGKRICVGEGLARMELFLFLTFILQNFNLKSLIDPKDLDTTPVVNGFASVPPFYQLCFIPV
T2 sequence (P08684 whole entry): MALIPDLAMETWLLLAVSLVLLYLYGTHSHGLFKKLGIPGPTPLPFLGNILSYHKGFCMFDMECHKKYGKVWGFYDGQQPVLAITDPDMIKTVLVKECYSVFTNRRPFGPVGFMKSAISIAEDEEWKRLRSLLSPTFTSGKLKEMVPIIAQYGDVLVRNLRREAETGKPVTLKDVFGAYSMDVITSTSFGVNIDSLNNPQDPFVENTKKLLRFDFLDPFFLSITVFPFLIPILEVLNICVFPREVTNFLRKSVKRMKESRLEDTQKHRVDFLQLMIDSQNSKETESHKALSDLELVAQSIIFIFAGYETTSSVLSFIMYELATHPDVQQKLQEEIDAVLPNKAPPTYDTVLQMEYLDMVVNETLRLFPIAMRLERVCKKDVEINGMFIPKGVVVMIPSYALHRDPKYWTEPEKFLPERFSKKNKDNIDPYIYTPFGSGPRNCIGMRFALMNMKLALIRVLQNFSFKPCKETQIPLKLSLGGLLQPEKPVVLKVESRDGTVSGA
Chain of Cytochrome P450 3A4 (P08684 whole entry): as above

SMILES	EC50 [3] [nM]	inhibition at 10 µM [4] [%]	remaining at 1 h [5] [%]	fraction unbound [6]	fraction unbound [7]	inhibition at 10 µM [8] [%]	Activity [9]	EC50 [9] [nM]	fraction unbound [10]	CC50 [12] [nM]	solubility [13] [µM]	remaining at 1 h [14] [%]	inhibition at 10 µM [15] [%]	Activity [16]	inhibition at 10 µM [17] [%]	inhibition at 10 µM [18] [%]	Activity [19]	CC50 [20] [nM]	solubility [21] [µM]	remaining at 1 h [22] [%]	further results
CCC(O)(CC)CCCCCCN1C[C@H](O)[C@@H](O)[C@H](O)[C@H]1CO	6200	7.9	98	0.7	0.6	37	Dose-dependent effect	6500	0.67	> 500000	315 (≈ 105 µg/mL)	104	9.6	Non-toxic	1.2	21	Active	> 500000	315 (≈ 105 µg/mL)	99	bioavailability [1]: 56%; inhibition [2]: Active; inhibition at 10 µM [11]: 20.5%
OC[C@@H]1[C@@H](O)[C@H](O)[C@@H](O)CN1CCCCCCOC1CCCCCC1	1400	9	90	0.35	0.15	-4.9	Dose-dependent effect	500	0.29	> 500000	295 (≈ 106 µg/mL)	92	5	Non-toxic	2.5	21.2	Active	> 500000	286 (≈ 103 µg/mL)	89	inhibition (INH) [23]: 3.1%
CCCOc1cccc(CCCN2C[C@H](O)[C@@H](O)[C@H](O)[C@H]2CO)c1	1200	15.9	97	0.43	0.4	2.8	Dose-dependent effect	300	0.32	> 500000	288 (≈ 97.8 µg/mL)	87	10.5	Non-toxic	11	8.6	Active	> 500000	281 (≈ 95.4 µg/mL)	99	inhibition [2]: Active; inhibition at 10 µM [11]: 0.7%
CCCC(CCC)OCCCCCCN1C[C@H](O)[C@@H](O)[C@H](O)[C@H]1CO	600	2	80	0.23	0.17	-1.1	–	300	0.09	> 500000	302 (≈ 109 µg/mL)	77	43.5	–	9.1	2.5	–	425000	290 (≈ 105 µg/mL)	73	inhibition (INH) [23]: 4.2%
OC[C@@H]1[C@@H](O)[C@H](O)[C@@H](O)CN1CCCCCCOC1CCCCC1	400	–	–	–	–	–	–	1600	–	480000	–	–	–	–	–	–	–	> 500000	–	–	inhibition [2]: Active; Ratio CC50/EC50 [24]: >312; Ratio CC50/EC50 [25]: 1200
OC[C@@H]1[C@@H](O)[C@H](O)[C@@H](O)CN1CCCCCCOCc1ccccc1	1500	17.3	91	0.51	0.47	14.2	Dose-dependent effect	400	0.48	> 500000	288 (≈ 102 µg/mL)	97	10.7	Non-toxic	9.1	6.6	Active	> 500000	282 (≈ 99.7 µg/mL)	104	inhibition (INH) [23]: 3.3%
